The values below come from ChEMBL document CHEMBL2321691 (J Med Chem, 2013).

Activity calls are given as the source filed them. No cut-off for these calls is given here.

The test system of assay [1] is HeLa. Briefly: Cytotoxicity against human HeLa cells assessed as growth inhibition after 72 hrs by XTT assay. In general terms: Formazan colour is commonly taken as a measure of viable cells.
Assay [2] concerns HT-29. The assay can be described thus: Cytotoxicity against human HT-29 cells assessed as growth inhibition after 72 hrs by XTT assay. It is filed as functional, cell-based. Conditions: HT-29, 72 h. The method in brief:
(§1)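 Cells seeded at 1.5 x 10^3 per well (A549, HeLa, HT-29) or 3 x 10^3 (HL-60) in medium with 10% heat-inactivated FBS. Compound tested from 10-5 to 10-13 M for 72 h at 37 °C, then XTT readout. […] Triplicate wells, three experiments; mean ± S.D.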

Assay [3] has as its system HL-60. The assay can be described thus: Cytotoxicity against human HL60 cells assessed as growth inhibition after 72 hrs by XTT assay. It is filed as functional, cell-based. Conditions: HL-60, 72 h. Put shortly: as §1
Assay [4] has as its system A549. Briefly: Cytotoxicity against human A549 cells assessed as growth inhibition after 72 hrs by XTT assay. Conditions: A549, 72 h. It is filed as functional, cell-based. Put shortly: as §1
Assay [5] is filed under the species Bos taurus. Briefly: Inhibition of bovine brain tubulin polymerization at 20 uM after 30 mins by spectrophotometry. Put shortly: (§2)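 Bovine brain tubulin at 1.5 mg/mL, pH 6.7, in 0.1 M MES, 1 mM EGTA, 1 mM MgCl2, 1 mM β-ME, 1.5 mM GTP with ligand. Incubated 20 °C for 30 min, then on ice 10 min. Assembly read as the A450 rise on a shift from 4 to 38 °C; inhibition is plateau minus baseline against ligand-free control. IC50 from monoexponential fits.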

Assay [6] in a line: Inhibition of bovine brain tubulin polymerization after 30 mins by spectrophotometry. Further details: species or system Bos taurus. Put shortly: as §2
Assay [7] concerns HeLa. Briefly: Inhibition of microtubule system in human HeLa cells at 10 nM after 18 hrs by confocal microscopic analysis. The class given is cell-based. The method in brief:
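HeLa cells grown on poly-L-lysine coverslips and treated 18 h at 10^-8 M. Washed in HPEM (pH 6.6), fixed 15 min in 4% paraformaldehyde, permeabilized with 0.5% Triton X-100. Stained with anti-α-tubulin (1:150, 1 h), then CY3 anti-mouse IgG (1:100, 1 h, 4 °C). Imaged by confocal microscopy; representative of at least three experiments.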

In general, IC50 refers to the midpoint of a concentration-inhibition curve. One may read the inhibition as the share of the control response that was lost under treatment. As for `COc1cc(C(C)c2ccc3[nH]cc(C=O)c3c2)cc(OC)c1OC` (stereo not given), the IC50 in assay [1] turned out to be 5.8 µM; in assay [2] it was 5.8 µM; in assay [3] it was 5.4 µM; in assay [4] it was 9.1 µM. The same compound had an inhibition in assay [5] of 0%.
As for `COc1cc(/C(=C\C=O)c2ccc3c(c2)c(C=O)cn3C)cc(OC)c1OC`, the IC50 in assay [1] amounted to 0.03 µM; in assay [2], 0.17 µM; in assay [3], 0.029 µM; in assay [4] it was 0.32 µM. Besides, the inhibition in assay [5] turned out to be 96%.
Turning to `COc1cc(C(=O)c2ccc3c(c2)c(C(=O)O)cn3C)cc(OC)c1OC`, the IC50 in assay [1] is 7 µM; in assay [2] it was more than 10 µM; in assay [3] it was more than 10 µM; in assay [4], more than 10 µM. The inhibition in assay [5] was 2%.
On to `C=C(c1cc(OC)c(OC)c(OC)c1)c1ccc2c(c1)c(C(=O)O)cn2C`, for which the IC50 in assay [1] is 0.88 µM; in assay [2] it was 0.55 µM; in assay [3], 1.1 µM; in assay [4], 1.1 µM; in assay [6] it was 5 µM. This compound also returned an inhibition in assay [5] of 91%.
In the case of `COc1cc(C(=O)c2nc3cc(Br)ccc3n2C)cc(OC)c1OC`, the IC50 in assay [1] was 0.19 µM; in assay [2], 0.34 µM; in assay [3], 0.029 µM; in assay [4], 0.4 µM. Besides, the inhibition in assay [5] was 37%.
For the compound `COc1ccc(C(=O)c2ccc3c(ccn3C)c2)c(OC)c1OC`, the IC50 in assay [2] worked out at 0.24 µM; in assay [3], 0.24 µM; in assay [4], 0.38 µM; in assay [6], 0.4 µM. Moreover, the inhibition in assay [5] turned out to be 100%.
`COc1ccc(C(=O)c2ccc3c(c2)c(C#N)cn3C)c(OC)c1OC`: the IC50 in assay [1] turned out to be 0.27 µM; in assay [2], 0.31 µM; in assay [3] it was 0.29 µM; in assay [4], 2 µM. Further, the inhibition in assay [5] amounted to 40%.
As for `COc1cc(C(=O)c2ccc3c(ccn3C)c2)cc(OC)c1OC`, the IC50 is 0.025 µM in assay [1]; 0.027 µM in assay [2]; 0.027 µM in assay [3]; 0.19 µM in assay [4]; 7.9 µM in assay [6]. For the same compound, the inhibition in assay [5] was 98%.
For `C=C(c1ccc2c(c1)c(C#N)cn2C)c1ccc(OC)c(OC)c1OC`, the IC50 in assay [1] came to 0.032 µM; in assay [2], 0.032 µM; in assay [3], 0.027 µM; in assay [4] it was 0.36 µM; in assay [6], 2.2 µM. In assay [5], this compound came in with an inhibition of 89%.
With `C=C(c1cc(OC)c(OC)c(OC)c1)c1ccc2[nH]ccc2c1`, the IC50 in assay [1] was determined as 2.1 µM; in assay [2] it was 5.1 µM; in assay [3], 3.6 µM; in assay [4] it was 9 µM. The inhibition in assay [5] was 36%.
The like results for `COc1cc(C(C)c2ccc3[nH]ccc3c2)cc(OC)c1OC` (stereo not given) were, in that order, 2.3 µM, 3.3 µM, 3.4 µM, 4.9 µM and 5%.
The like results for `COc1ccc(C(=O)c2ccc3c(c2)c(C=O)cn3C)c(OC)c1OC` were, in that order, 0.78 µM, 5.3 µM, 0.78 µM, more than 10 µM and 73%.
For `COc1cc(C(=O)c2ccc3ocnc3c2)cc(OC)c1OC`, the IC50 in assay [1] is 0.34 µM; in assay [2] it was 2.8 µM; in assay [3] it was 0.47 µM; in assay [4], 10 µM. Moreover, in assay [5], the inhibition is 0%.
Turning to `C=C(c1ccc2c(c1)c(C=O)cn2C)c1ccc(OC)c(OC)c1OC`, the concentration for half-maximal inhibition (IC50) in assay [1] worked out at 0.032 µM; in assay [2], 0.23 µM; in assay [3], 0.032 µM; in assay [4], 1.8 µM; in assay [6], 4 µM. In addition, the inhibition entry in assay [7] was “Active”. The inhibition in assay [5] turned out to be 98%.
On to `COc1cc(C(=O)c2ccc3c(c2)c(C=O)cn3C)cc(OC)c1OC`, for which the IC50 is 0.32 µM in assay [1]; 3 µM in assay [2]; 0.31 µM in assay [3]; more than 10 µM in assay [4]; 16.9 µM in assay [6]. In assay [5], this compound showed an inhibition of 61%.
As for `C=C(c1ccc2c(c1)c(CO)cn2C)c1ccc(OC)c(OC)c1OC`, the IC50 in assay [1] came out at 0.3 µM; in assay [2], 0.46 µM; in assay [3], 0.22 µM; in assay [4], 0.44 µM. Further, the inhibition in assay [5] is 32%.
On to `COc1cc(C(=CC=O)c2ccc3c(c2)c(C=O)cn3C)cc(OC)c1OC`, for which the IC50 is 0.031 µM in assay [1]; 0.22 µM in assay [2]; 0.033 µM in assay [3]; 0.34 µM in assay [4]; 7 µM in assay [6]. The compound further had an inhibition in assay [5] of 88%.
Regarding `C=C(c1cc(OC)c(OC)c(OC)c1)c1ccc2c(c1)c(C=O)cn2C`, the IC50 was 0.02 µM in assay [1]; 0.062 µM in assay [2]; 0.028 µM in assay [3]; 3 µM in assay [4]; 0.9 µM in assay [6]. Also, the inhibition result in assay [7] was “Active”. The inhibition in assay [5] was found to be 100%.
With `C=C(c1cc(OC)c(OC)c(OC)c1)c1ccc2c(c1)c(C=NN)cn2C`, the IC50 in assay [1] was 0.038 µM; in assay [2], 0.3 µM; in assay [3] it was 0.18 µM; in assay [4], 3.2 µM. The same compound came in with an inhibition in assay [5] of 12%.
Consider `C=C(c1ccc2c(c1)c(C=NO)cn2C)c1ccc(OC)c(OC)c1OC`, for which the IC50 in assay [1] was determined as 0.034 µM; in assay [2] it was 0.32 µM; in assay [3], 0.27 µM; in assay [4], 0.29 µM; in assay [6], 4 µM. In assay [5], the inhibition was found to be 95%.
Regarding `COc1cc(C(C)c2ccc3c(c2)c(C)cn3C)cc(OC)c1OC` (stereo not given), the concentration for half-maximal inhibition (IC50) in assay [1] was determined as 0.31 µM; in assay [2], 0.31 µM; in assay [3] it was 0.28 µM; in assay [4] it was 0.32 µM. The same compound came in with an inhibition in assay [5] of 90%.
On to `C=C(c1cc(OC)c(OC)c(OC)c1)c1ccc2c(c1)c(CO)cn2C`, for which the IC50 in assay [1] worked out at 0.31 µM; in assay [2], 2 µM; in assay [3], 0.25 µM; in assay [4], 3.2 µM. Further, in assay [5], the inhibition was 32%.
On to `COc1ccc(C(C)c2ccc3c(ccn3C)c2)c(OC)c1OC` (stereo not given), for which the IC50 in assay [1] was 0.31 µM; in assay [2], 0.33 µM; in assay [3], 0.37 µM; in assay [4], 0.47 µM. In addition, the inhibition in assay [5] is 87%.
With `C=C(c1ccc2c(ccn2C)c1)c1ccc(OC)c(OC)c1OC`, the IC50 in assay [1] was determined as 0.032 µM; in assay [2], 0.31 µM; in assay [3], 0.28 µM; in assay [4], 0.73 µM; in assay [6], 4.7 µM. The same compound had an inhibition in assay [5] of 97%.
`COc1cc(C(O)c2nc3cc(Br)ccc3n2C)cc(OC)c1OC` (stereo not given): the IC50 in assay [1], in assay [2], in assay [3] and in assay [4] was more than 10 µM in each case. For the same compound, the inhibition in assay [5] was 2%.
With `C=C(c1cc(OC)c(OC)c(OC)c1)c1ccc2c(c1)c(C=NO)cn2C`, the IC50 in assay [1] was found to be 0.0062 µM; in assay [2], 0.033 µM; in assay [3] it was 0.021 µM; in assay [4], 0.03 µM; in assay [6], 2.6 µM. Moreover, the inhibition result in assay [7] is “Active”. In assay [5], this compound displayed an inhibition of 93%.
For `C=C(c1cc(OC)c(OC)c(OC)c1)c1ccc2c(ccn2C)c1`, the IC50 in assay [1] was 0.0027 µM; in assay [2], 0.0031 µM; in assay [3], 0.0028 µM; in assay [4] it was 0.028 µM; in assay [6] it was 0.7 µM. Moreover, the inhibition in assay [5] is 96%.
Regarding `COc1cc(C(O)c2nc3ccc(Br)cc3n2C)cc(OC)c1OC` (stereo not given), the half-inhibitory concentration (IC50) in assay [1], in assay [2], in assay [3] and in assay [4] was more than 10 µM each time. In assay [5], this compound showed an inhibition of 22%.
With `COc1ccc(C(=CC=O)c2ccc3c(c2)c(C=O)cn3C)c(OC)c1OC`, the IC50 in assay [1] is 0.3 µM; in assay [2], 0.3 µM; in assay [3], 0.3 µM; in assay [4], 0.35 µM; in assay [6], 5.9 µM. Moreover, in assay [5], the inhibition is 98%.
Turning to `COc1cc(C(=O)c2nc3ccc(Br)cc3n2C)cc(OC)c1OC`, the IC50 in assay [1] was 2.3 µM; in assay [2] it was 2.7 µM; in assay [3], 2.4 µM; in assay [4], 10 µM. The same compound returned an inhibition in assay [5] of 37%.
For `COc1ccc(C(C)c2ccc3c(c2)c(C=NN)cn3C)c(OC)c1OC` (stereo not given) the same measures were 0.43 µM, 3.2 µM, 1.8 µM, more than 10 µM and 0%.
